Here are results for 27 compounds from ChEMBL document CHEMBL1132658, “Second-generation peptidomimetic inhibitors of protein farnesyltransferase demonstrating improved cellular potency and significant in vivo efficacy” (J Med Chem, 1999).

A value given as a limit tells only on which side of the number the result lay.

Series [1] relates to NIH3T3. Description: In Vitro inhibition of Ha-Ras procession by using subconfluent NIH3T3 ras-transformed cells. Particulars: Mus musculus, read-out: ED50 (the source's name). It is filed as functional.
Series [2] in a line: Area under the curve during systemic administration. It is filed as ADME. Also noted: concentration or dose not given beside the values. Particulars: other: systemic administration.
Series [3] has as its target Protein farnesyltransferase (Bos taurus, UniProt P29702+P49355). Description: In vitro inhibition of farnesyltransferase purified from bovine brain using scintillation proximity assay.
Series [4] in a line: Portal vein area under the curve after intraduodenal administration. The arrangement: concentration or dose not given beside the values.
A short description of series [5]: Biological half-life in the rat. It is filed as ADME, organism-based. To be noted: in vivo. The essentials:
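Half-life determined after intravenous dosing in rats.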

As for `CSCC[C@H](NC(=O)c1ccc(CN(Cc2ccccc2)c2cccnc2)cc1-c1ccccc1C)C(=O)O`, in series [1], the EC50 worked out at 13 nM. Besides, the exposure (AUC) in series [2] amounted to 500 ng·h/mL; in series [4], 3000 ng·h/mL. The compound also showed an IC50 in series [3] of 0.1 nM. In series [5], this compound gave a half-life of 49.8 min.

`CSCC[C@H](NC(=O)c1ccc(CN(c2cccnc2)S(=O)(=O)c2ccccc2)cc1-c1ccccc1C)C(=O)O` showed an IC50 in series [3] of 7 nM.

With `CSCC[C@H](NC(=O)c1cc(CC(C)C)c(COc2cccnc2)cc1-c1ccccc1C)C(=O)O`, in series [1], the EC50 is more than 10000 nM. In series [3], this compound returned a half-inhibitory concentration (IC50) of 29 nM.

For `CSCC[C@H](NC(=O)c1ccc(CN(Cc2cc(F)cc(F)c2)Cc2cncs2)cc1-c1ccccc1C)C(=O)O`, in series [1], the EC50 came out at 500 nM. Besides, the exposure (AUC) is 300 ng·h/mL in series [2] and 2400 ng·h/mL in series [4]. The IC50 in series [3] is 0.2 nM. The compound further had a half-life in series [5] of 67.8 min.

As to `CSCC[C@H](NC(=O)c1ccc(CN(Cc2ccccc2)Cc2cncs2)cc1-c1ccccc1C)C(=O)O`, in series [1], the EC50 turned out to be 300 nM. In addition, the AUC in series [2] is 1600 ng·h/mL; in series [4], 3200 ng·h/mL. Besides, in series [3], the IC50 amounted to 0.4 nM. The compound also showed a half-life in series [5] of less than 24 min.

In the case of `CSCC[C@H](NC(=O)c1ccc(COc2cccnc2)cc1-c1ccccc1C)C(=O)O`, in series [1], the EC50 came to 400 nM.

`CSCC[C@H](NC(=O)c1cc(-c2cccs2)c(COc2cccnc2)cc1-c1ccccc1C)C(=O)O`: half-maximal inhibition in series [3] (IC50) required 510 nM.

With `CSCC[C@H](NC(=O)c1ccc(CN(Cc2cc(F)cc(F)c2)c2ccccc2)cc1-c1ccccc1C)C(=O)O`, in series [1], the EC50 came out at 1000 nM. Besides, the AUC was found to be 10800 ng·h/mL in series [2] and 14300 ng·h/mL in series [4]. Further, the 50% inhibitory concentration (IC50) in series [3] was 0.4 nM. Besides, the half-life in series [5] was 114 min.

As for `CCCCCc1cc(C(=O)N[C@@H](CCSC)C(=O)O)c(-c2ccccc2C)cc1COc1cccnc1`, in series [1], the EC50 was 1000 nM. This compound also returned an IC50 in series [3] of 2 nM.

On to `CSCC[C@H](NC(=O)c1ccc(CN(CC2CCCCC2)c2cccnc2)cc1-c1ccccc1C)C(=O)O`, for which the EC50 in series [1] stood at 10 nM. Further, the results for the AUC in series [2] and in series [4] were 100 ng·h/mL and 1000 ng·h/mL, respectively. The compound further displayed an IC50 in series [3] of 0.1 nM. Also, the half-life in series [5] is less than 24 min.

In series [3], `CCCCc1cc(C(=O)N[C@@H](CCSC)C(=O)O)c(-c2ccccc2C)cc1COc1cccnc1` displayed an IC50 of 11 nM.

For `CSCC[C@H](NC(=O)c1ccc(CN(Cc2ccccc2)c2cnccn2)cc1-c1ccccc1C)C(=O)O`, the EC50 in series [1] is 50 nM. Also, the AUC in series [2] worked out at 900 ng·h/mL; in series [4] it was 1800 ng·h/mL. Further, the half-maximal inhibitory concentration (IC50) in series [3] turned out to be 0.8 nM. This compound also showed a half-life in series [5] of less than 24 min.

`CSCC[C@H](NC(=O)c1cc(CC2CCCCC2)c(COc2cccnc2)cc1-c1ccccc1C)C(=O)O`: in series [1], the EC50 stood at 1000 nM. The compound further displayed a half-maximal inhibitory concentration (IC50) in series [3] of 12 nM.

As to `CSCC[C@H](NC(=O)c1cc(-c2cc(Cl)cc(Cl)c2)c(COc2cccnc2)cc1-c1ccccc1C)C(=O)O`, in series [3], half-maximal inhibition (IC50) was put at 95 nM.

For `CSCC[C@H](NC(=O)c1ccc(CN(C(=O)c2ccccc2)c2cccnc2)cc1-c1ccccc1C)C(=O)O`, the EC50 in series [1] is more than 1000 nM. The compound further displayed a 50% inhibitory concentration (IC50) in series [3] of 53 nM.

Regarding `CCc1cc(C(=O)N[C@@H](CCSC)C(=O)O)c(-c2ccccc2C)cc1COc1cccnc1`, in series [1], the EC50 was less than 10000 nM. Also, inhibition in series [3] was half-maximal at 11 nM (IC50).

Consider `CSCC[C@H](NC(=O)c1ccc(CN(C(=O)Cc2ccccc2)c2cccnc2)cc1-c1ccccc1C)C(=O)O`, for which the EC50 in series [1] is more than 1000 nM. For the same compound, in series [3], half-maximal inhibition (IC50) required 39 nM.

Regarding `CSCC[C@H](NC(=O)c1ccc(CN(Cc2ccccc2)Cc2cscn2)cc1-c1ccccc1C)C(=O)O`, the EC50 in series [1] was more than 1000 nM. Besides, the IC50 in series [3] came to 16 nM.

Take `CSCC[C@H](NC(=O)c1ccc(CN(Cc2ccccc2)Cc2nccs2)cc1-c1ccccc1C)C(=O)O`: in series [1], the EC50 is more than 1000 nM. This compound returned a half-inhibitory concentration (IC50) in series [3] of 7 nM.

With `CSCC[C@H](NC(=O)c1cc(Cc2ccccc2)c(COc2cccnc2)cc1-c1ccccc1C)C(=O)O`, the EC50 in series [1] was more than 1000 nM. Besides, the IC50 in series [3] was 1 nM.

Regarding `CSCC[C@H](NC(=O)c1cc(-c2ccc(C)cc2)c(COc2cccnc2)cc1-c1ccccc1C)C(=O)O`, the IC50 in series [3] came to 370 nM.

As for `CSCC[C@H](NC(=O)c1cc(CCc2ccccc2)c(COc2cccnc2)cc1-c1ccccc1C)C(=O)O`, the EC50 in series [1] is 1000 nM. The IC50 in series [3] was determined as 0.5 nM.

For the compound `CSCC[C@H](NC(=O)c1ccc(CN(Cc2ccccc2)c2ccccc2)cc1-c1ccccc1C)C(=O)O`, in series [1], the EC50 came to 400 nM. The values for the AUC in series [2] and in series [4] were 600 ng·h/mL and 1900 ng·h/mL, respectively. In series [3], this compound showed an IC50 of 1.4 nM. Moreover, the half-life in series [5] was 48 min.

Take `CSCC[C@H](NC(=O)c1ccc(CN(Cc2ccccc2)c2cncnc2)cc1-c1ccccc1C)C(=O)O`: the EC50 in series [1] was 90 nM. The AUC in series [2] was determined as 20 ng·h/mL; in series [4], 10400 ng·h/mL. Besides, the IC50 in series [3] was found to be 0.4 nM. Also, in series [5], the half-life is 30 min.

Take `CSCC[C@H](NC(=O)c1ccc(CNc2cccnc2)cc1-c1ccccc1C)C(=O)O`: the EC50 in series [1] amounted to 3000 nM. The concentration for half-maximal inhibition (IC50) in series [3] stood at 0.4 nM.

For `CSCC[C@H](NC(=O)c1ccc(CN(Cc2cc(F)cc(F)c2)c2cccnc2)cc1-c1ccccc1C)C(=O)O`, the EC50 in series [1] was 50 nM. For the same compound, the area under the curve (AUC) in series [2] was found to be 140 ng·h/mL; in series [4], 3560 ng·h/mL. In addition, inhibition in series [3] was half-maximal at 1.4 nM (IC50). Besides, in series [5], the half-life was 60 min.

`CSCC[C@H](NC(=O)c1ccc(CN(Cc2ccccc2)c2cncc(F)c2)cc1-c1ccccc1C)C(=O)O`: in series [1], the EC50 came to 30 nM. The figures for the AUC in series [2] and in series [4] were 400 ng·h/mL and 2400 ng·h/mL, respectively. Also, inhibition in series [3] was half-maximal at 0.1 nM (IC50). In addition, the half-life in series [5] is less than 24 min.

For orientation: AUC means concentration integrated over time. One may read the IC50 as the point on the concentration scale where inhibition reaches its midpoint. As a reminder, the half-life is the time in which the quantity being followed falls by half.
